Screens as filed in PubChem.
A selection: hits, their analogues and other compounds. The true share with any hit is near 3.9%.
CHRM1 agonist – human M1 muscarinic receptor agonists, primary screen, Fluo-8 calcium fluorescence, CHO-K1 cells, HTS. AID 588814, 2011. hit rate 0.33% among 360,000. Muscarinic acetylcholine receptor M1 (Homo sapiens), P11229. CHO-K1 hM1, agonist mode; 0% DMSO, 100% acetylcholine EC100. activation, % at 3 µM;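 active = activation above the run's mean compound activation plus 3 SD, cut at about 16% in these data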;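 note: peak over basal fluorescence ratio within a 140 s kinetic read after compound addition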
Target sequence (P11229 whole entry, looked up): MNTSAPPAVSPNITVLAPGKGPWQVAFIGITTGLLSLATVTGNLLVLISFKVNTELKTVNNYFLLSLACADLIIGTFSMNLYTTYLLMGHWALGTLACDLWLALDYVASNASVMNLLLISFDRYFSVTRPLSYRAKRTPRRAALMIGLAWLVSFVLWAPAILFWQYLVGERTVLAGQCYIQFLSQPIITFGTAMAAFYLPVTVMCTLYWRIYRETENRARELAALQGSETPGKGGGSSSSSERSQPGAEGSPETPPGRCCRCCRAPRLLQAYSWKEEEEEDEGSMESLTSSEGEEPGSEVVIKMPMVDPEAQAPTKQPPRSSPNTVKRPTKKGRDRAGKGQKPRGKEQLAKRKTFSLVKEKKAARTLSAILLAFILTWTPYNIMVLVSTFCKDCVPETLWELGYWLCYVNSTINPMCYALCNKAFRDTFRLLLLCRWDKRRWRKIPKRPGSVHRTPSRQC
CHRM1 PAM – human M1 muscarinic receptor positive allosteric modulators, primary screen, CHO-K1 cells, Fluo-8 calcium fluorescence, 1536-well. AID 588819, 2011. hit rate 0.088% among 360,000. activation, % at 3 µM. CHO-K1 hM1, ACh EC20; 0% = ACh EC20, 100% = maximal ACh; in the data active = activation above about 19%, passing the limit was not always enough
CHRM1 antagonist – human M1 muscarinic receptor antagonists, primary screen, CHO-K1 cells, Fluo-8 calcium fluorescence, 1536-well. AID 588852, 2011. inhibition, % at 3 µM. hit rate 1.3% among 360,000. CHO-K1 hM1, ACh EC80 antagonist. Muscarinic acetylcholine receptor M1 (Homo sapiens), P11229;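 active = percent inhibition above its own plate's cutoff, namely the mean of that plate's compound wells plus 3 SD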;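 note: peak over basal fluorescence ratio during 140 s after agonist addition; 0% = ACh EC80 plus DMSO and 100% = DMSO alone without agonist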
m5-HT2A agonist – mouse Htr2a agonists via beta-arrestin recruitment, primary screen, cell-based, luminescence. CHO-K1 mHTR2A beta-arrestin complementation; percent of 30 µM serotonin response. activation, % at 7.6 µM. hit rate 0.66% among 360,000. AID 624169, 2012;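 active = activation above a run cutoff, the mean activation of all tested compounds plus 3 SD, cut at about 14% in these data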;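 note: 0% = plate median of compound wells and 100% = 30 µM serotonin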
TAAR1 antagonist – human TAAR1 antagonists, primary screen, Fluo-8 calcium fluorescence, CHO RD-HGA16 cells; hit rate 1.5% among 360,000; antagonist; Trace amine-associated receptor 1 (Homo sapiens), Q96RJ0; inhibition, % at 3 µM;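 active = inhibition above a per-plate cutoff, the mean inhibition of test compounds on that plate plus 3 SD, cut at about 49% in these data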;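 note: 0% = DMSO plus EC80 beta-PEA response and 100% = DMSO alone without agonist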
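Assay system: RD-HGA16 CHO cells with stable hTAAR1 and Gα16 / Reagent: EC80 β-phenethylamine stimulus / Doses: 3 µM, single point / Timing: dye loading 75 min at 37 °C, then 30 min room temperature / Measured by: Fluo-8 intracellular calcium dye fluorescence, real-time kinetic reads / Controls: vehicle wells and EC80 agonist wells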
TAAR1 ag – human TAAR1 agonists, primary screen, Fluo-8 calcium fluorescence, CHO RD-HGA16 cells. Trace amine-associated receptor 1 (Homo sapiens), Q96RJ0. vehicle wells 0%, saturating PEA agonist 100%. activation, % at 3 µM. hit rate 0.99% among 360,000. AID 624467, 2012;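 active = activation above the mean activation of all test compounds in the run plus 3 SD, cut at about 38% in these data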
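Repeats: no replicates (n 1) | Material: CHO-derived RD-HGA16 cells with stable Gα16 and human TAAR1 | Technique: Kinetic Fluo-8 calcium fluorescence | Schedule: 17-24 h seeding, 75 min 37 °C dye, 30 min RT | Evaluation: % activation from peak over basal fluorescence ratio, DMSO-to-PEA scaled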
OPRM1 ag – OPRM1 agonists via beta-arrestin recruitment, confirmation, counter-screen for mouse HTR2A agonist project, cell-based, luminescence, single concentration. U2OS OPRM1 beta-arrestin PathHunter; DMSO 0%, DAMGO 9.3 µM 100%. shares compounds with m5-HT2A agonist. hit rate 5.3% among 2,300. activation, % at 9.3 µM;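 active = mean activation above the mean of DMSO-only wells plus 3 SD, cut at about 0.5% in these data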
m5-HT2A ag conf – mouse HTR2A agonists, beta-arrestin recruitment, confirmation, cell-based, luminescence, CHO-K1 PathHunter, triplicate; shares compounds with m5-HT2A agonist; DMSO 0%, 30 µM serotonin 100%; activation, % at 7.6 µM; hit rate 19% among 2,300; AID 624381, 2012;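 active = mean activation across triplicates above the hit threshold derived in the original primary screen, cut at about 15% in these data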
Starred values were filed as active, the others as inactive; . = not tested or not shown.

SMILES	CHRM1 agonist	CHRM1 PAM	CHRM1 antagonist	m5-HT2A agonist	TAAR1 antagonist	TAAR1 ag	OPRM1 ag	m5-HT2A ag conf
O=C(CN1CCN(c2cccc(Cl)n2)CC1)N1CC(O)CO1 (stereo unspecified)	-9.7	9.1	-6.9	27.2*	-33.4	4.9	-0.5	-4.3
O=C(O)/C=C\C(=O)Nc1ccc(N2CCN(c3ccc(Cl)c(Cl)c3)CC2)cc1	-13.4	-17.7	6.3	35.1*	-6.2	3.9	-0.6	-1.9
NC(CO)(CO)COCc1ccccc1	-3.3	-3.6	11.3	-0.7	-24.3	1.2	.	.
Cc1ccc(N(C)C(=O)CCS(=O)(=O)c2ccc3c(c2)oc(=O)n3C)cc1	-5.4	2.2	-5.5	-0.7	-0.6	2.1	.	.
Cc1cccc(NC(=O)CN(c2ccc(C(C)C)cc2)S(=O)(=O)c2c(C)nn(C)c2C)n1	-9.9	1.0	-1.0	15.8*	13.0	-2.3	-0.7	-2.5
CN1c2ccccc2-c2ccccc2S1(=O)=O	-8.3	0.2	3.6	-4.8	-8.8	2.8	.	.
O=C(C1CCC(CNc2c(N3CCCCC3)c(=O)c2=O)CC1)N1CCCCC1 (stereo unspecified)	-1.7	5.9	-12.1	18.7*	-0.1	4.2	0.0	2.8
CCCS(=O)(=O)N1CCCC(C(=O)NCCCN2CCN(c3ccccc3F)CC2)C1 (stereo unspecified)	-5.1	2.7	-4.8	-2.0	0.5	5.2	.	.
COc1ccc(C(c2nnnn2C(C)(C)C)N2CCN(c3nc4ccccc4s3)CC2)cc1 (stereo unspecified)	-5.1	4.0	-11.0	1.4	-14.1	6.5	.	.
CCOc1cccc(-c2c(C(=O)N/N=C/c3ccco3)nnn2-c2nonc2N)c1	15.7	19.4	-16.6	-1.5	.	.	.	.
O=C(N/N=C/c1ccncc1)c1sc2ccccc2c1Cl	-4.0	1.2	0.3	-2.6	6.4	0.5	.	.
CCOC(=O)c1c2c(n(Cc3ccccc3)c1C)C(=O)C(=O)c1ccccc1-2	-6.0	-9.9	16.5	15.2*	55.4*	2.8	1.8*	9.3
COc1ccc(N)c2c1C(=O)c1ccccc1C2=O	-4.2	7.3	-3.3	-0.7	5.2	-0.8	.	.
Cc1ccc2c(c1)[C@H]1[C@H](CO2)[C@H](c2ccccc2)[C@]2(C)C(=O)N(CC3CCCO3)CC(=O)N12 (stereo partly specified)	-1.7	9.0	-11.3	17.7*	-12.3	9.1	-0.5	-2.8
COc1ccc(-c2cc(C(=O)NC3CCCC3)no2)cc1	-5.2	2.6	-0.3	24.9*	-0.2	12.6	-0.5	-3.8
CCCn1c(SCC(=O)NCCc2ccc(Cl)cc2Cl)n[nH]c1=O	-4.0	6.1	-32.8	15.9*	5.2	-3.4	-0.3	-0.1
COc1ccc(CCNC(=O)c2cccc(S(=O)(=O)N3CCOCC3)c2)cc1OC	-3.2	15.1	-10.7	15.9*	-3.7	2.5	-0.4	-1.3
C=CCc1ccccc1OCCn1ccnc1	-4.4	-3.5	2.5	15.2*	14.2	8.5	-0.6	-5.3
CN(C)c1ccc(/C=C/c2cccc[n+]2[O-])cc1	-2.6	4.5	-8.0	-3.2	-5.7	1.3	.	.
O=C(c1cccc(-c2ccccc2)c1)N1CC[C@@H](N2CCC(O)CC2)[C@H](O)C1	-3.7	6.4	-7.5	0.6	-2.0	0.3	.	.
CC(C)(C)OC(=O)C[C@@H]1C/C=C\C[C@H](CC(=O)N[C@@H](CO)Cc2ccccc2)C(=O)N[C@H](C(C)(C)C)COC1=O	-2.8	4.8	-14.2	-1.1	0.0	8.4	.	.
COc1ccc2c(CC(=O)OCC(=O)N3CCc4ccccc43)coc2c1	-2.4	2.0	-3.5	15.9*	-11.5	13.1	-0.4	-4.8
Cc1cccc2sc(NNC(=O)C3=COCCO3)nc12	-0.6	10.8	-10.7	16.8*	-7.6	4.4	-0.4	-0.9
CSc1nnc(-c2cccc(NC(=S)NN)c2)o1	-10.9	1.2	0.0	27.4*	33.3	5.0	-0.2	-3.7
COc1ccccc1CNC(=O)c1n[nH]c2ccccc12	1.8	8.1	-12.8	19.0*	-6.0	0.2	-0.3	2.2
SMILES	CHRM1 agonist	CHRM1 PAM	CHRM1 antagonist	m5-HT2A agonist	TAAR1 antagonist	TAAR1 ag	OPRM1 ag	m5-HT2A ag conf
CCOC(=O)CSc1ccc(S(=O)(=O)N(CC)CC)cc1[N+](=O)[O-]	-4.9	1.8	0.9	17.0*	7.0	7.4	-0.5	-3.5
COc1ccc(S(=O)(=O)N2CCC(C(=O)Nc3ccc(S(=O)(=O)N4CCCC4)cc3)CC2)cc1OC	-3.7	1.1	1.7	16.4*	-13.6	3.9	-0.4	-3.3
Cc1nn(-c2cc(C(F)(F)F)ccc2Cl)c2nc(C(Cl)(Cl)Cl)[nH]c(=O)c12	-6.5	-5.1	-1.8	-0.2	-6.1	-2.2	.	.
COc1ccc(NC(=O)CN(C)C(=O)c2cn(-c3ccccc3)nc2-c2cccnc2)cc1	-4.4	3.0	-2.4	-8.9	14.4	4.5	.	.
Cc1ccccc1NS(=O)(=O)c1ccc(C(=O)N2CCN(S(=O)(=O)c3ccccc3)CC2)cc1	-2.2	0.2	-4.2	14.8*	48.5	7.9	-0.2	0.4
COc1ccc(/C=C/C(=O)Nc2cccc(S(=O)(=O)N3CCOCC3)c2)cc1OC	-4.4	13.4	-21.1	4.3	14.3	5.4	.	.
CCCN1CCN(S(=O)(=O)c2ccc(-c3cc(C)no3)s2)CC1	-2.6	-3.2	6.1	-0.9	0.7	4.4	.	.
O=C(C1CCC1)N1CCc2cc(S(=O)(=O)NCCN3CCN(c4ccccc4F)CC3)ccc21	-1.3	-7.8	18.6	14.7*	22.7	4.2	-0.2	53.9*
CC(=O)N1C(=O)N(C(C)=O)C2C1N(C)C(=O)N2C(C)=O (stereo unspecified)	-6.4	13.6	-14.6	-1.6	6.5	1.4	.	.
C[C@H](CO)N1C[C@H](C)[C@@H](CN(C)C(=O)Nc2ccccc2)Oc2ccc(NC(=O)Nc3ccccc3)cc2C1=O	-3.1	8.6	-10.6	4.9	10.6	0.5	.	.
